Assay [1] deals with T1, Glycogen phosphorylase, liver form (Homo sapiens, UniProt P06737).
T1 sequence (P06737 whole entry): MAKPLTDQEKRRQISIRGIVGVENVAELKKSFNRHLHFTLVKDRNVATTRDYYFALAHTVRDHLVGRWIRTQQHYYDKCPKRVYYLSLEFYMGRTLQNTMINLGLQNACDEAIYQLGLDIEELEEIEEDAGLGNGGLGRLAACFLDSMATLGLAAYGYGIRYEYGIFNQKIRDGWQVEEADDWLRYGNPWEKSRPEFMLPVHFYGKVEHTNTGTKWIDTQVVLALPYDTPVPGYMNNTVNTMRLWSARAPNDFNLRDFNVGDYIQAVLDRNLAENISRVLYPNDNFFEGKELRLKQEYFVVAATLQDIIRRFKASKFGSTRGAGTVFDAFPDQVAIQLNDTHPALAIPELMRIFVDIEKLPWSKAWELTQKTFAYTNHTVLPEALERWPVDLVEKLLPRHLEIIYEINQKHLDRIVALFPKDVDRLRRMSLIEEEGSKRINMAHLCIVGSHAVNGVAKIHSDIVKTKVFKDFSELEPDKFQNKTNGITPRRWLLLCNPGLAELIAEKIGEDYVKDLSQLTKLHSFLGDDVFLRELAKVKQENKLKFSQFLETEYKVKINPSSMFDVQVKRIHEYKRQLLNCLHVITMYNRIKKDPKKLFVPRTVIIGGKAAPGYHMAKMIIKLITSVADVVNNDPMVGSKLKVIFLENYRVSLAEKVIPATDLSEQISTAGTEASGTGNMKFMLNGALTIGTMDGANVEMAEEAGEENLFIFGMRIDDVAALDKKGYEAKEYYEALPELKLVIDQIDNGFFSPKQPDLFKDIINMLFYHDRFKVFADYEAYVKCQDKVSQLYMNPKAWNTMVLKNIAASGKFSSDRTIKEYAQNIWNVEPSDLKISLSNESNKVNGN
Put plainly: Inhibition of glycogen phosphorylase in human hepatocytes assessed as decrease in glucagon stimulated glucose release after 3 hrs by glucose oxidase method. The class given is cell-based, Hepatocyte. A digest of the protocol:
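Human hepatocytes isolated by two-step perfusion of surgical liver pieces and seeded at 1×10⁶/well. Glycogen-loaded for 20 h in medium containing insulin, dexamethasone and 4.5 g/L glucose. Then 3 h in glucose-free DMEM with 100 nM glucagon and inhibitor at several concentrations. Supernatant glucose measured by glucose oxidase (A492). IC50 from % of glucagon-stimulated value, triplicates across 3-5 cultures.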

Assay [2] has as its target T1, Glycogen phosphorylase, liver form. As to the kind of experiment: Inhibition of glycogen phosphorylase in human hepatocytes assessed as glucagon stimulated glycogen content after 3 hrs by colorimetric GOD method. It counts as cell-based, Hepatocyte. A digest of the protocol: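 Human hepatocytes, glycogen-loaded 20 h, then 3 h in glucose-free DMEM with 100 nM glucagon and inhibitor. Washed cells digested with amyloglucosidase (0.75 UI/mL, acetate pH 4.8) for 2 h at 40 °C. Released glucose quantified by glucose oxidase. IC50 from % of glucagon-stimulated glycogen, triplicates across 3-5 cultures.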

Assay [3] deals with T2, Glycogen phosphorylase, liver form (Rattus norvegicus, UniProt P09811).
T2 sequence (P09811 whole entry): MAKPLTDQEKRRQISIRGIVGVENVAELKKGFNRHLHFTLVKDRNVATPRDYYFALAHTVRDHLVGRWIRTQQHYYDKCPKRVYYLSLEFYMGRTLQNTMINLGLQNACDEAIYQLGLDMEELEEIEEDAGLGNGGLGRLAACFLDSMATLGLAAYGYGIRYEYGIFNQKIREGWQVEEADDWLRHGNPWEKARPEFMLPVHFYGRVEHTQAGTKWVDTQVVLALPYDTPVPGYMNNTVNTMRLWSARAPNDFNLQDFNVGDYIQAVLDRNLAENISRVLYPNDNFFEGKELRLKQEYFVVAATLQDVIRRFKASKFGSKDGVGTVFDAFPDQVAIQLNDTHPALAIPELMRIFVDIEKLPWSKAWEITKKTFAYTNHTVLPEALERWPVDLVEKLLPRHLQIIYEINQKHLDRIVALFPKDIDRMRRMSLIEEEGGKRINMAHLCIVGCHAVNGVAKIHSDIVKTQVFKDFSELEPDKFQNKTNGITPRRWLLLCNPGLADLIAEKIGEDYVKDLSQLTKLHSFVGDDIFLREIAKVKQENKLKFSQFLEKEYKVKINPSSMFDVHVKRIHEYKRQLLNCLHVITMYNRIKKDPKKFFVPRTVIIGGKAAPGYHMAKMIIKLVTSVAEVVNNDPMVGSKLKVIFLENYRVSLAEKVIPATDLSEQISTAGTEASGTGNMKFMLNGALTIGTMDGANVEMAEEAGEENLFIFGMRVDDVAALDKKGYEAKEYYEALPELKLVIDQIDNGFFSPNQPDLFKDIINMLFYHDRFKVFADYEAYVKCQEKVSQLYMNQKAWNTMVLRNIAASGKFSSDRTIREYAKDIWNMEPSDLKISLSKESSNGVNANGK
Put plainly: Inhibition of glycogen phosphorylase in Wistar rat hepatocytes assessed as decrease in glucagon stimulated glucose release after 3 hrs by glucose oxidase method. It counts as cell-based, Hepatocyte. The essentials: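 Hepatocytes from male Wistar rats (160-220 g) isolated by two-step perfusion, viability >75%. Seeded at 830,000 cells/well, then cultured 24 h with 100 nM dexamethasone. Incubated 3 h in Hepes-bicarbonate buffer pH 7.4 with 0.1% BSA, 100 nM glucagon and inhibitor at several concentrations. Supernatant glucose measured by glucose oxidase (A492). IC50 taken from % of glucagon-stimulated value, mean of three independent experiments.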

Assay [4] addresses T3, Glycogen phosphorylase, muscle form (Oryctolagus cuniculus, UniProt P00489).
T3 sequence (P00489 whole entry): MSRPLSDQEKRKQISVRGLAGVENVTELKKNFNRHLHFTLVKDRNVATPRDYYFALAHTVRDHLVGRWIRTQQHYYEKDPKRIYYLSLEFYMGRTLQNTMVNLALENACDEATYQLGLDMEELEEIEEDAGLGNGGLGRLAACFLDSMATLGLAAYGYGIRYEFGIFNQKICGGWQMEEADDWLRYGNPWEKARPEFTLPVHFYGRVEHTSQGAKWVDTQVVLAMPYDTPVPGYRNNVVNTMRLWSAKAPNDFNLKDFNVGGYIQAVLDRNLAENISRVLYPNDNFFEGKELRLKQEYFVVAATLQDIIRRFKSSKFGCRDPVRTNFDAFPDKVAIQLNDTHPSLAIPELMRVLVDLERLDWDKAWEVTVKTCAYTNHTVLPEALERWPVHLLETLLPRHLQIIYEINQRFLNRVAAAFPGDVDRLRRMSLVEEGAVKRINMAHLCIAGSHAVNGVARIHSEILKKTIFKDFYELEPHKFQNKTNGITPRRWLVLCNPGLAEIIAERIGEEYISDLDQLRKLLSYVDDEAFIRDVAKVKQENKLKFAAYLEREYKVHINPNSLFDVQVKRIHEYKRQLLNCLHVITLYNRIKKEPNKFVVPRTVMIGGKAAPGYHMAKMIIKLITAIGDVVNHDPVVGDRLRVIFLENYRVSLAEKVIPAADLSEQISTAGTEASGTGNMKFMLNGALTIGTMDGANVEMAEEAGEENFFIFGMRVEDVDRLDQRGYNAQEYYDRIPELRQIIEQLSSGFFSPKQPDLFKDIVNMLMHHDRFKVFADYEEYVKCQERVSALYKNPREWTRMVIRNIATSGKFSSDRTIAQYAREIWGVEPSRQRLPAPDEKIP
As to the kind of experiment: Inhibition of rabbit muscle glycogen phosphorylase b.

Assay [5] deals with Rattus norvegicus. Put plainly: Anti-hyperglycemic activity in Zucker fa/fa rat model assessed as decrease in liver glucose production at 30 mg/kg, po administered as single dose for 20 mins followed by glucagon challenge measured for 45 mins by glucose oxidase method. It counts as functional. Details: scale not given: the % may be the effect or the level left. A digest of the protocol: (§1)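 Acute glucagon challenge in male Zucker fa/fa rats, 10-13 weeks old, 3 treated and 3 vehicle per experiment. Single oral dose (7.5-90 mg/kg range; vehicle 4-5 mL/kg po) given 65 min before the final blood glucose reading. Glucagon 200 µg/kg SC. Tail-vein plasma taken at 0, 10, 20 and 45 min, glucose by glucose oxidase. Hepatic glucose production read as 45-min AUC.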

The subject of assay [6] is Rattus norvegicus. As to the kind of experiment: Anti-hyperglycemic activity in Zucker fa/fa rat model assessed as decrease in insulin output at 30 mg/kg, po administered for 4 days followed by glucagon challenge for 2 days measured for 45 mins. The class given is functional, organism-based. A digest of the protocol:
(§2)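 Male Zucker fa/fa rats, 10-13 weeks old, after 5 days of stabilization; 3 dosed and 3 vehicle controls. Daily oral dosing at 30 mg/kg for 4 days, then glucagon challenge (200 µg/kg, scapular SC). Tail-vein blood taken at 0, 10, 20 and 45 min. Plasma glucose by glucose oxidase, insulin by radioimmunoassay, each expressed as delta from basal. Glucose output given as 45-min AUC.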

The subject of assay [7] is Rattus norvegicus. As to the kind of experiment: Anti-hyperglycemic activity in Zucker fa/fa rat model assessed as decrease in hepatic glucose production at 30 mg/kg, po administered for 4 days followed by glucagon challenge for 2 days measured for 45 mins. The class given is functional. Details: scale not given: the % may be the effect or the level left. The essentials:
as §2

Assay [8] concerns Rattus norvegicus. Put plainly: Anti-hyperglycemic activity in po dosed Zucker fa/fa rat model assessed as decrease in liver glucose production administered 20 mins followed by glucagon challenge measured for 45 mins by glucose oxidase method. It counts as functional, organism-based. A digest of the protocol: as §1
Assay [9] concerns Rattus norvegicus. Put plainly: Anti-hyperglycemic activity in Zucker fa/fa rat model assessed as decrease in liver glucose production at 60 mg/kg, po administered as single dose for 20 mins followed by glucagon challenge measured for 45 mins by glucose oxidase method. It counts as functional. Details: scale not given: the % may be the effect or the level left. A digest of the protocol:
as §1

For assay [10], the system named is Rattus norvegicus. As to the kind of experiment: Anti-hyperglycemic activity in Zucker fa/fa rat model assessed as decrease in liver glucose production at 7.5 mg/kg, po administered as single dose for 20 mins followed by glucagon challenge measured for 45 mins by glucose oxidase method. The class given is functional. Details: scale not given: the % may be the effect or the level left. A digest of the protocol: as §1

In assay [11] the test system is Rattus norvegicus. As to the kind of experiment: Anti-hyperglycemic activity in glucagon challenged Zucker fa/fa rat model assessed as decrease in glycaemia at 30 mg/kg, po administered for 6 days measured for 60 mins post last dose by OGTT relative to control. The class given is functional, organism-based. The essentials: (§3)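 Zucker fa/fa rats received 30 mg/kg po daily for 6 days, with a glucagon challenge after day 4. They were then fasted overnight and given an OGTT (glucose 3 g/kg). Tail-vein plasma glucose measured by glucose oxidase and insulin by radioimmunoassay, each expressed as delta from basal per rat.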

In assay [12] the test system is Rattus norvegicus. As to the kind of experiment: Anti-hyperglycemic activity in Zucker fa/fa rat model assessed as decrease in liver glucose production at 15 mg/kg, po administered as single dose for 20 mins followed by glucagon challenge measured for 45 mins by glucose oxidase method. The class given is functional. Details: scale not given: the % may be the effect or the level left. A digest of the protocol:
as §1

For assay [13], the system named is Rattus norvegicus. Put plainly: Anti-hyperglycemic activity in glucagon challenged Zucker fa/fa rat model assessed as decrease in insulinemia at 30 mg/kg, po administered for 6 days measured for 60 mins post last dose by OGTT relative to control. The class given is functional, organism-based. The essentials: as §3

pIC50: −log10 of the molar value. Active and inactive are the calls of the source. The calls are words filed in the database; no cut-off is given here.

What is called pIC50 is the negative decadic logarithm of the IC50, by convention in mol/L.

Regarding `CC(=O)OC[C@H]1O[C@@]2(CC(c3ccc4ccccc4c3)=NO2)[C@H](OC(C)=O)[C@@H](OC(C)=O)[C@@H]1OC(C)=O`, the figures for the pIC50 in [1], in assay [2] and in [3] were 5.60, 5.62 and 4.87, respectively.
On to `COc1cc(OC)cc(C2=NO[C@@]3(C2)O[C@H](CO)[C@@H](O)[C@H](O)[C@H]3O)c1`, for which the pIC50 is less than 4.00 in assay [1], less than 4.00 in assay [2], 3.49 in [4] and less than 4.00 in assay [3].
In [4], `OC[C@H]1O[C@@]2(CC(c3nc4ccccc4s3)=NO2)[C@H](O)[C@@H](O)[C@@H]1O` gave a pIC50 of 5.21.
As for `OC[C@H]1O[C@@]2(CC(c3ccc4ccccc4c3)=NO2)[C@H](O)[C@@H](O)[C@@H]1O`, the Activity is 30% in the assay on Rattus norvegicus [5]; 19% in the assay on Rattus norvegicus [7]; “Dose-dependent effect” in the assay on Rattus norvegicus [8]; 33% in the assay with Rattus norvegicus [9]; 3% with Rattus norvegicus [10]; 18% with Rattus norvegicus [12]. The figures for the pIC50 in assay [1], in assay [2] and in [3] were 4.70, 4.85 and 4.44, respectively. Besides, the result in the assay on Rattus norvegicus [6] and in the assay on Rattus norvegicus [13] was Active. Moreover, the outcome in the assay with Rattus norvegicus [11] was inactive.
Regarding `OC[C@H]1O[C@@]2(CC(c3cc4ccccc4c4ccccc34)=NO2)[C@H](O)[C@@H](O)[C@@H]1O`, the negative-log IC50 (pIC50) in assay [1] is less than 4.00; in [2], less than 4.00; in [4], 4.09; in assay [3] it was less than 4.00.
In the case of `OC[C@H]1O[C@@]2(CC(c3ccc4c(c3)OCO4)=NO2)[C@H](O)[C@@H](O)[C@@H]1O`, the pIC50 was less than 4.00 in assay [1], less than 4.00 in [2], 4.09 in [4] and less than 4.00 in [3].
For `OC[C@H]1O[C@@]2(CC(c3ccc4cc(O)ccc4c3)=NO2)[C@H](O)[C@@H](O)[C@@H]1O`, the pIC50 is 4.65 in assay [1], 4.86 in [2], 5.81 in assay [4] and 4.52 in assay [3].
In assay [4], `OC[C@H]1O[C@@]2(CC(c3cc4ccccc4o3)=NO2)[C@H](O)[C@@H](O)[C@@H]1O` showed a pIC50 of 4.60.

Values taken from ChEMBL document CHEMBL3763106, “Glucose-derived spiro-isoxazolines are anti-hyperglycemic agents against type 2 diabetes through glycogen phosphorylase inhibition” (Eur J Med Chem, 2016).
